Activity calls are given as the source filed them.
Legend:
Type in all cases: functional, organism-based
[1] = system: Saccharomyces cerevisiae; assay: Decrease in ARG5,6 mRNA level in Saccharomyces cerevisiae BY4741 at 15 uM by Northern blot analysis in presence of arginine relative to control
Summary of the method: (§1)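 BY4741 inoculated from a saturated culture (30 °C, YPD) into minimal medium with leucine, methionine, uracil and histidine. Treatments were added at inoculation: 15 µM PALO in 50 mM potassium phosphate pH 6.8, buffer alone (untreated), 1 mg/mL L-arginine, or both. Cells grown at 30 °C and harvested at mid-log (OD600 0.4–0.6). mRNA measured by quantitative northern blot, normalized to SCR1; mean of three replicates.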

[2] = system: Saccharomyces cerevisiae; assay: Increase in CPA1 mRNA level in Saccharomyces cerevisiae BY4741 at 15 uM by Northern blot analysis relative to control; summary of the method: as §1
[3] = system: Saccharomyces cerevisiae; assay: Decrease in TAP-tagged CPA1 protein level in Saccharomyces cerevisiae YSC1178-7502950 at 15 uM by Western blotting analysis in presence of arginine relative to control
Summary of the method: (§2)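 TAP-tagged strains (BY4741 background, untagged BY4741 as control) were grown from a saturated culture in supplemented minimal medium. At inoculation they received 15 µM PALO in 50 mM potassium phosphate pH 6.8, buffer alone, 1 mg/mL L-arginine, or both. Cells grown at 30 °C and harvested at OD600 0.4–0.6. Extracts were western blotted with anti-TAP antibody, with Coomassie-stained duplicate gels as loading controls. Band intensity was quantified.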

[4] = system: Saccharomyces cerevisiae; assay: Increase in TAP-tagged CPA1 protein level in Saccharomyces cerevisiae YSC1178-7502950 at 15 uM by Western blotting analysis relative to control; summary of the method: as §2
[5] = system: Saccharomyces cerevisiae; assay: Effect on growth rate in Saccharomyces cerevisiae BY4741
Summary of the method: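 Growth followed at 30 °C in nitrogen-limiting medium: 2% dextrose, 1 mM ammonium sulfate, 100 µM potassium phosphate pH 6.8, and 10 µg/mL each of leucine, methionine, uracil and histidine.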

[6] = system: Saccharomyces cerevisiae; assay: Decrease in TRP5 mRNA level in Saccharomyces cerevisiae BY4741 at 15 uM by Northern blot analysis in presence of arginine relative to control; summary of the method: as §1
[7] = system: Saccharomyces cerevisiae; assay: Increase in TRP5 mRNA level in Saccharomyces cerevisiae BY4741 at 15 uM by Northern blot analysis relative to control; summary of the method: as §1
[8] = system: Saccharomyces cerevisiae; assay: Increase in ARG5,6 mRNA level in Saccharomyces cerevisiae BY4741 at 15 uM by Northern blot analysis relative to control; summary of the method: as §1
[9] = system: Saccharomyces cerevisiae; assay: Decrease in TAP-tagged TRP5 protein level in Saccharomyces cerevisiae YSC1178-7500415 at 15 uM by Western blotting analysis in presence of arginine relative to control; summary of the method: as §2
[10] = system: Saccharomyces cerevisiae; assay: Increase in TAP-tagged TRP5 protein level in Saccharomyces cerevisiae YSC1178-7500415 at 15 uM by Western blotting analysis relative to control; summary of the method: as §2
[11] = system: Saccharomyces cerevisiae; assay: Decrease in CPA1 mRNA level in Saccharomyces cerevisiae BY4741 at 15 uM by Northern blot analysis in presence of arginine relative to control; summary of the method: as §1
[12] = system: Saccharomyces cerevisiae; assay: Decrease in TAP-tagged ARG5,6 protein level in Saccharomyces cerevisiae YSC1178-7500224 at 15 uM by Western blotting analysis in presence of arginine relative to control; summary of the method: as §2
[13] = system: Saccharomyces cerevisiae; assay: Increase in TAP-tagged ARG5,6 protein level in Saccharomyces cerevisiae YSC1178-7500224 at 15 uM by Western blotting analysis relative to control; summary of the method: as §2
[14] = system: Saccharomyces cerevisiae; assay: Decrease in ARG5,6 mRNA level in Saccharomyces cerevisiae BY4741 at 1 mg/ml by Northern blot analysis relative to control; summary of the method: as §1
[15] = system: Saccharomyces cerevisiae; assay: Decrease in CPA1 mRNA level in Saccharomyces cerevisiae BY4741 at 1 mg/ml by Northern blot analysis relative to control; summary of the method: as §1
[16] = system: Saccharomyces cerevisiae; assay: Decrease in TAP-tagged TRP5 protein level in Saccharomyces cerevisiae YSC1178-7500415 at 1 mg/ml by Western blotting analysis relative to control; summary of the method: as §2
[17] = system: Saccharomyces cerevisiae; assay: Decrease in TAP-tagged CPA1 protein level in Saccharomyces cerevisiae YSC1178-7502950 at 1 mg/ml by Western blotting analysis relative to control; summary of the method: as §2
[18] = system: Saccharomyces cerevisiae; assay: Decrease in TAP-tagged ARG5,6 protein level in Saccharomyces cerevisiae YSC1178-7500224 at 1 mg/ml by Western blotting analysis relative to control; summary of the method: as §2
[19] = system: Saccharomyces cerevisiae; assay: Decrease in TRP5 mRNA level in Saccharomyces cerevisiae BY4741 at 1 mg/ml by Northern blot analysis relative to control; summary of the method: as §1

Measured: Activity

N[C@@H](CCCNC(=O)CP(=O)(O)O)C(=O)O
inactive: [2] | [4] | [5] | [6] | [7] | [8] | [9] | [10] | [13]
active: [1] | [3] | [11] | [12]

N=C(N)NCCC[C@H](N)C(=O)O
inactive: [16] | [19]
active: [14] | [15] | [17] | [18]

From ChEMBL document CHEMBL1759921, “N5-phosphonoacetyl-L-ornithine (PALO): a convenient synthesis and investigation of influence on regulation of amino acid biosynthetic genes in Saccharomyces cerevisiae” (Bioorg Med Chem Lett, 2011)
